# A selection: hits, their analogues and other compounds. The true share with any hit is near 3.2%.
# Biofilm kill mix – mixtures killing C. albicans biofilm | C. albicans biofilm persisters + clotrimazole, fluorescence viability; primary screen in compound mixtures of four per well | inhibition, % at 7.6 µM | hit rate 0.02% among 120,000;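 active = inhibition above 30.3% in the primary screen of four-compound pools, then above 30% when the compound was retested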;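 also: compounds exposed to preformed 24 h biofilms for 48 h; 0% = untreated biofilm control and 100% = clotrimazole plus chlorhexidine kill blank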
#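 Test system: C. albicans CAF4-2 wild-type biofilms; buffer or medium: RPMI/MOPS medium, pH 7.0; schedule: 24 h biofilm formation, then 48 h compound exposure, 37 °C; detection: Alamar Blue fluorescence; measure: percent inhibition of biofilm viability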
# Mcl1-Noxa inh – Mcl-1/Noxa interaction inhibition; Q07820; AID 1022; TR-FRET Mcl-1/Noxa peptide binding, 2 h; hit rate 1.5% among 220,000; inhibition, % at 21.7 µM;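 active = compounds that cut the protein-peptide binding signal by more than 50% relative to plate controls in a single-dose test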;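 also: His-tagged Mcl-1 with rhodamine Noxa BH3 peptide and terbium anti-His antibody; 0% = Mcl-1 plus Noxa peptide wells and 100% = peptide-only wells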
# Target sequence (Q07820 whole entry, looked up): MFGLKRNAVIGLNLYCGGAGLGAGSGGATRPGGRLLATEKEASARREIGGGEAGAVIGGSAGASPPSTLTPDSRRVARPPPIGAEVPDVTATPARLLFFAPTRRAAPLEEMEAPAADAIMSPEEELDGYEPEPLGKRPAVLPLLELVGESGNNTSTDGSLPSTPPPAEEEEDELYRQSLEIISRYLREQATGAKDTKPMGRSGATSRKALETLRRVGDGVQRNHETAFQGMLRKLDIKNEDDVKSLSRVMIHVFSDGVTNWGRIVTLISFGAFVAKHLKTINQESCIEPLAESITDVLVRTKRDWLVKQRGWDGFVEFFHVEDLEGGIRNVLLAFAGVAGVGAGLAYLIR
# Mcl1-Bid inh – Mcl-1/Bid interaction inhibition. inhibition, % at 21.7 µM. hit rate 0.97% among 220,000. TR-FRET Mcl-1/Bid-Dy647 peptide binding, 1536-well;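 active = compounds that cut the binding signal by more than half at the single screening dose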;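 also: His-tagged Mcl-1 with europium anti-His antibody binding Bid BH3 peptide; 0% = Mcl-1 plus peptide wells and 100% = peptide-only wells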
# 14-3-3 Bad inh – disrupts binding of bovine 14-3-3 zeta to phospho-Bad peptide. inhibition, % at 21.7 µM. hit rate 0.71% among 220,000. TR-FRET 14-3-3zeta/Dy647-pBad peptide displacement, 1 h;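 active = inhibition above about 70%, limit read from the data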;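 also: 0% = full 14-3-3 plus peptide FRET controls and 100% = background without 14-3-3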
# Target sequence (P63103 whole entry, looked up): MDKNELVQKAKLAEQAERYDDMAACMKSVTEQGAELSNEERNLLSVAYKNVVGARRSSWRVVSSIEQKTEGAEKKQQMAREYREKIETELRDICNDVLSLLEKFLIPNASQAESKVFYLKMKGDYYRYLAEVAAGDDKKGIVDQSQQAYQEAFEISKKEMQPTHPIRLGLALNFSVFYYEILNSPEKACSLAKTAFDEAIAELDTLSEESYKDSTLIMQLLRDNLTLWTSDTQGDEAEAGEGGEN
# Mcl-1 Bim block – inhibitors of Bim-Mcl-1 interaction, human. Q07820. Bead-based flow cytometry, Bim peptide-Mcl-1 binding. inhibition, % at 10 µM. hit rate 0.1% among 190,000. AID 1009; in the data active = inhibition above about 40%;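 also: 0% = no compound tracer wells and 100% = peptide blocker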
# Hck Nef HTS – blocks Nef-activated human Hck kinase; Recombinant Hck-YEEI plus Nef, Z-Lyte FRET kinase assay; hit rate 0.68% among 220,000; AID 463187; P08631; inhibition, % at 20 µM;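 active = Hck-Nef kinase inhibition above about 50%, limit read from the data; inactive = inhibition below that limit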;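 also: 0% = DMSO with Hck plus Nef and 100% = Hck alone without Nef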
# * = called active by the depositor; nt = not tested or not shown; [ ] = dose if it differs, or a comment.
SMILES,Biofilm kill mix,Mcl1-Noxa inh,Mcl1-Bid inh,14-3-3 Bad inh,Mcl-1 Bim block,Hck Nef HTS
O=C(/C=C/c1ccc(Br)o1)NCc1ccccc1,14,72*,16,32,-1,5
COc1ccc(C(=O)Oc2ccc(=O)n(-c3ccccc3)n2)cc1,nt,-8,-29,72*,0,-3
Fc1ccc(/C=C\c2nccc3c2[nH]c2ccccc23)cc1,6,37,-23,5,0,27
CCOC(=O)C1=c2/c(=C/c3ccncc3)c(N)c(C(=O)OC)n2C(=O)C(c2ccncc2)S1 (stereo not drawn),-5,30,62*,58,3,16
Cc1ccc2oc(=O)c3cnn(CC(=O)NC4CCCCC4C)c3c2c1 (stereo not drawn),nt,-6,65*,-8,0,5
COC(=O)c1ccc(-c2ccc(C(c3c(C)[nH][nH]c3=O)c3c(C)[nH][nH]c3=O)o2)cc1,-4,68*,-74,3,6,27
COc1ccc(OC)c(-n2c(=S)[nH]c3cc(C(=O)N(C)Cc4ccccc4)ccc3c2=O)c1,9,-1,-31,-27,-2,24
CCn1cc(/C=C/C(=O)Nc2ccc(C)cc2Br)cn1,6,0,8,-2,0,2
O=C(Nc1nc(-c2ccc(Cl)s2)cs1)c1ccccc1,nt,15,7,0,-5,2
Cc1ccccc1/C=N/Nc1ccnc2cc(Cl)ccc12,13,98*,52*,38,4,8
Cc1nc(NC(=O)c2ccco2)sc1-c1csc(Nc2ccc(Cl)cc2Cl)n1,nt,100*,87*,87*[fluorescence artefact?],10,0
C(=Nc1cccc2c(N=Cc3ccco3)cccc12)c1ccco1,9,58*,-15,0,4,17
CCOc1ccc(S(=O)(=O)n2nnc3ccccc32)cc1C(C)C,nt,19,11,71*,2,3
O=C(NCc1ccco1)c1ccc2nc3sc4c(c3c(=O)n2c1)CCCC4,nt,68*,2,6,8,11
Cc1ccc(NC(=S)N(CCCN2CCC(C)CC2)Cc2ccco2)cc1C,-3,10,-44,-1,-4,-19
O=C1ON=C(c2ccccc2)/C1=C/c1ccc(-c2ccccc2[N+](=O)[O-])o1,5,67*,-11,22,-8,45
CCc1ccc(NC(=O)CCN2C(=O)c3cccnc3C2=O)cc1,nt,11,-15,-12,-3,0
COc1ccc(CN(C)CC(=O)Nc2ccc(Cl)cc2F)c(OC)c1,11,11,25,25,nt,-8
Cc1ccc(C(=O)OCC(=O)Nc2c(Cl)cc(S(N)(=O)=O)cc2Cl)o1,24,37,-43,-8,nt,18
O=[N+]([O-])c1ccc2nc(-c3ccccc3)[nH]c2c1,13,10,11,4,-3,4
Cc1ccccc1OCC(=O)Nc1ccc2c(c1)C(=O)c1ccccc1C2=O,12,67*,8,10,-1,12
Cc1nc(-c2noc(-c3ccc(Cl)cc3)n2)c(C(F)(F)F)o1,14,10,-10,-3,nt,11
Cc1cccn2c(=O)c3cc(C(=O)NCc4ccco4)c(=N)n(CCc4ccccc4)c3nc12,13,80*,1,15,nt,42
Cc1cc(OCC(=O)Nc2ccncc2)ccc1[N+](=O)[O-],-9,5,-11,-1,0,-5
COC(=O)C(N)Cc1ccc(O)c(O)c1 (stereo not drawn),nt,16,-13,7,3,0
SMILES,Biofilm kill mix,Mcl1-Noxa inh,Mcl1-Bid inh,14-3-3 Bad inh,Mcl-1 Bim block,Hck Nef HTS
O=C(Nc1ccc(Cl)c(S(=O)(=O)N2CCOCC2)c1)c1cc(-c2ccccn2)nc2ccccc12,12,9,-14,-17,-1,20
O=C1c2ccccc2-c2onc3ccc(NCc4ccco4)c1c23,nt,9,57*,-5,35,25
O=C(CCc1ccc(S(=O)(=O)N2CCOCC2)cc1)N/N=C/c1ccc(O)c(O)c1O,9,73*,4,-14,0,27
COc1ccc(C2OC(=O)c3ccccc3S2)cc1 (stereo not drawn),nt,1,-60,0,-4,0
CC(C)NC(=O)C1CCCN(S(=O)(=O)c2ccc(-n3cnnn3)cc2)C1 (stereo not drawn),nt,-12,98*,-7,-2,3
Cc1cc(C)c(S(=O)(=O)Nc2ccc(O)cc2)cc1C,nt,5,-1,-9,-5,1
O=[N+]([O-])c1cc(/C=N/n2c(-c3ccncc3)n[nH]c2=S)ccc1Cl,18,65*,-50,-4,4,26
CCOC(=O)c1[nH]c2c(c1C)C(=O)CC(c1ccco1)C2 (stereo not drawn),nt,79*,41,0,0,10
CCC(CC)NC(=O)COC(=O)c1cc(SC)ccc1Cl,14,-3,-26,-3,3,14
O=C1CCCN1CCCNCC(=O)N1c2ccccc2Sc2ccccc21,nt,41,51*,79*,3,6
CC(C)(C)CC(=O)O/N=C(\N)c1ccncc1,16,5,82*,0,-5,-18
Cc1cccc(NC(=O)COc2ccc(/C=C\c3[nH]c(=O)[nH]c(=O)c3[N+](=O)[O-])cc2)c1,-1,34,-50,1,0,62*
O=C(c1cccs1)N1CCN(Cc2ccccc2)CC1,4,0,-16,5,-5,6
O=C(COc1ccccc1)Nc1sc2c(c1C(=O)NCc1cccnc1)CCCC2,nt,-25,59*,36,0,13
COc1ccc(C(=O)N/N=C/c2ccc(OC(=O)c3cccc4ccccc34)c([N+](=O)[O-])c2)cc1,-10,51*,10,18,-8,4
CC1CC(C)CN(CCOc2ccccc2-c2ccccc2)C1 (stereo not drawn),8,31,57*,42,-3,5
CCOCCCN(C(=O)Cn1nnc(-c2ccc(C)o2)n1)C(C(=O)NCC1CCCO1)c1ccc(F)cc1 (stereo not drawn),18,0,-26,0,nt,9
CCC(CC)=N/N=C/c1c(O)n(CC)c2cc(C3=NNC(=O)CC3)ccc12,10,49,66*,-1,9,3
CCN(CC)CCn1c(=S)[nH]c2cc(C(=O)N3CC=C(c4ccccc4)CC3)ccc2c1=O,11,3,-29,-4,-3,23
O=C(/C=C/c1ccco1)Nc1cccc(C(=O)Nc2ccccc2C(=O)O)c1,3,57*,6,24,nt,15
Cc1ccc(C(=O)Nc2cccc(-c3cnc4ccccc4n3)c2)cc1,nt,-11,-9,0,-2,2
CCOc1ccccc1OCCn1nnc2ccccc21,nt,-21,-4,82*,0,4
CN(C)c1ccc(N=Cc2ccco2)cc1,nt,47,-77,-6,9,0
COc1ccc(NC(=S)NC2CC3CCC(C2)N3Cc2ccco2)cc1 (stereo not drawn),17,-3,-84,-7,0,16
CC(=O)Nc1cccc(-c2csc(Nc3ncccn3)n2)c1,10,29,-30,9,-1,19
CC1CCCC(C)N1C(=C(Cl)Cl)C(=C1SCCS1)[N+](=O)[O-] (stereo not drawn),12,-9,-13,-16,-2,23
CCCOCC1CC(CCc2nc(=S)[nH][nH]2)C(=O)O1 (stereo not drawn),19,4,-63,-11,-12,1
